Test results taken from ChEMBL document CHEMBL4354843, “Structure-Based Design of a Potent and Selective Covalent Inhibitor for SRC Kinase That Targets a P-Loop Cysteine” (J Med Chem, 2020).
Calls of active or inactive are those of the source. No cut-off for these calls is given here.

How the values were obtained:
[1] = target: Mitogen-activated protein kinase; ERK1/ERK2 (Homo sapiens) (UniProt P27361+P28482); experiment: Inhibition of ERK1/2 in human NCI-H1975 cells assessed as blocking of ERK1/2 pulldown at 1 uM in presence of TL13-68 incubated for 2 hrs by Western blot analysis; assay type: cell-based
Sequence of Mitogen-activated protein kinase; ERK1/ERK2 (Homo sapiens) (P27361 whole entry, looked up): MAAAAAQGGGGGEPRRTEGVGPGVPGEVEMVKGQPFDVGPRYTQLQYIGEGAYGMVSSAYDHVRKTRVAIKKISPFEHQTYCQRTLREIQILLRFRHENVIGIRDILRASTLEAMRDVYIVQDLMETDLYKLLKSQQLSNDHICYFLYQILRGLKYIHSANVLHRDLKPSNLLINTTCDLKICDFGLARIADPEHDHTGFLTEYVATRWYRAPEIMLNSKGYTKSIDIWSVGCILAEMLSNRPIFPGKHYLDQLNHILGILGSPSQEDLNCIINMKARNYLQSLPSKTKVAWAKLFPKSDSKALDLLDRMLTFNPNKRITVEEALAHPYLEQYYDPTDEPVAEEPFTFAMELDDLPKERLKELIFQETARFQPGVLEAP
Sequence of Mitogen-activated protein kinase; ERK1/ERK2 (Homo sapiens) (P28482 whole entry, looked up): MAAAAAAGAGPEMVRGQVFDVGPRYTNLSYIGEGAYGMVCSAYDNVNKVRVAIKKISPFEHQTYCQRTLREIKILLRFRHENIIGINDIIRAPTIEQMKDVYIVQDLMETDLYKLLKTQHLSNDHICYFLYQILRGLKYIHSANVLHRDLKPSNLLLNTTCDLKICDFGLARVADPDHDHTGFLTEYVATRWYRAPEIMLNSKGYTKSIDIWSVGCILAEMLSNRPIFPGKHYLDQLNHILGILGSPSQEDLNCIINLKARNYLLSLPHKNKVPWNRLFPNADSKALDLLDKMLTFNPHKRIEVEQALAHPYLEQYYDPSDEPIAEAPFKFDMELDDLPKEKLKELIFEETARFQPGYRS
How it was run: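 H1975 or HCC827 cells treated with 1 μM compound or DMSO for 2 h, rinsed twice in cold PBS, and lysed in M-PER with protease/phosphatase inhibitors. Lysate rocked overnight at 4 °C with 1 μM TL13-68, then streptavidin pulldown with five cold washes. Bound kinases detected by Western blot. Two independent experiments.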

[2] = target: MAP kinase-activated protein kinase 5 (Homo sapiens) (UniProt Q8IW41); experiment: Binding affinity to wild-type human partial length MAPKAPK5 (M1 to D322 residues) expressed in mammalian expression system assessed as residual binding level at 1 uM by Kinomescan method relative to control
[3] = target: Cyclin-dependent kinase-like 3 (Homo sapiens) (UniProt Q8IVW4); experiment: Binding affinity to wild-type human partial length CDKL3 (M1 to D327 residues) expressed in bacterial expression system assessed as residual binding level at 1 uM by Kinomescan method relative to control
[4] = target: Receptor tyrosine-protein kinase erbB-2 (Homo sapiens) (UniProt P04626); experiment: Binding affinity to wild-type human partial length ERBB2 (K646 to V1225 residues) expressed in mammalian expression system assessed as residual binding level at 1 uM by Kinomescan method relative to control
How it was run: (§1)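 Active-site-directed competition binding panel of 468 kinases (KinomeScan), compound at 1 μM. The read-out is kinase remaining bound, given as a percentage of the DMSO control. […]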

[5] = target: Fibroblast growth factor receptor 1 (Homo sapiens, UniProt P11362); experiment: Binding affinity to wild-type human partial length FGFR1 (P357 to V669 residues) expressed in bacterial expression system assessed as residual binding level at 1 uM by Kinomescan method relative to control
[6] = target: Cyclin-dependent kinase 14 (Homo sapiens) (UniProt O94921); experiment: Binding affinity to wild-type human full length PFTK1 (M1 to H451 residues) expressed in bacterial expression system assessed as residual binding level at 1 uM by Kinomescan method relative to control
Sequence of Cyclin-dependent kinase 14 (Homo sapiens) (O94921 whole entry, the tested form may be a part): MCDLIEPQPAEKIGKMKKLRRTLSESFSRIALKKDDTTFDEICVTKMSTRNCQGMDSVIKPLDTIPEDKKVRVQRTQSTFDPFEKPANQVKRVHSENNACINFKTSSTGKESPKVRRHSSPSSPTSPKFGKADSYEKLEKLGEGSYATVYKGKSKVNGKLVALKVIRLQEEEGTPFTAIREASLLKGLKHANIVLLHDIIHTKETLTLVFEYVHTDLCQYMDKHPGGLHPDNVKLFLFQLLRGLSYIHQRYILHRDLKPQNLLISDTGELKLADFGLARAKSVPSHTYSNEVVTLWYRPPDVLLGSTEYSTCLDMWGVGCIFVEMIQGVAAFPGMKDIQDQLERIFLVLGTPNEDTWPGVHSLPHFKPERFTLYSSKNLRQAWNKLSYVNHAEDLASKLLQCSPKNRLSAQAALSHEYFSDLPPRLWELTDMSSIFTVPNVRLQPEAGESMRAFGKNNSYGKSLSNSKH
How it was run: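 Active-site-directed competition binding panel (KinomeScan) covering 468 kinases. Test agent was screened at 1 μM. The read-out is the remaining kinase signal expressed relative to a DMSO control. Scores above 35%, taken as weak binding, were not reported.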

[7] = target: Serine/threonine-protein kinase DCLK3 (Homo sapiens) (UniProt Q9C098); experiment: Binding affinity to wild-type human partial length DCAMKL3 (E140 to V628 residues) expressed in bacterial expression system assessed as residual binding level at 1 uM by Kinomescan method relative to control
[8] = target: Tyrosine-protein kinase Lyn (Homo sapiens) (UniProt P07948); experiment: Binding affinity to wild-type human partial length LYN (C219 to Q511 residues) expressed in bacterial expression system assessed as residual binding level at 1 uM by Kinomescan method relative to control; how it was run: as §1
[9] = target: Mitogen-activated protein kinase 4 (Homo sapiens) (UniProt P31152); experiment: Binding affinity to wild-type human partial length ERK4 (M1 to L365 residues) expressed in bacterial expression system assessed as residual binding level at 1 uM by Kinomescan method relative to control
Sequence of Mitogen-activated protein kinase 4 (Homo sapiens) (P31152 whole entry, the tested form may be a part): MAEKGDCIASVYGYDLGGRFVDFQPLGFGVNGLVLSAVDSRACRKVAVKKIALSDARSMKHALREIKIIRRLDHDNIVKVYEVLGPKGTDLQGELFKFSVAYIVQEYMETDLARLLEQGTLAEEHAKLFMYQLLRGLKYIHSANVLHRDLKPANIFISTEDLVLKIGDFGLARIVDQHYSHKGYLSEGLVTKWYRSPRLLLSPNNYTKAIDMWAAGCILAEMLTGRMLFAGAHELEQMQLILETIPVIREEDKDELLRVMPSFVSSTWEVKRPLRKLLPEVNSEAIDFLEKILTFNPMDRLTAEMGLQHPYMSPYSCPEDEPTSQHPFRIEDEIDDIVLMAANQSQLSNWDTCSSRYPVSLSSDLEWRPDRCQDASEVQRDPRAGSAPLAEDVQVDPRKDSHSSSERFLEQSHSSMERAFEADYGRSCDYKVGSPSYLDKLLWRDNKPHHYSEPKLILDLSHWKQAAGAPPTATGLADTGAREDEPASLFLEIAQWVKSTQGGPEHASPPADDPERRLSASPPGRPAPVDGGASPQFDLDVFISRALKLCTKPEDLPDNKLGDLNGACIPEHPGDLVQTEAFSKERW

[10] = target: Phosphatidylinositol 3-kinase catalytic subunit type 3 (Homo sapiens) (UniProt Q8NEB9); experiment: Binding affinity to wild-type human partial length VPS34 (S282 to H879 residues) expressed in mammalian expression system assessed as residual binding level at 1 uM by Kinomescan method relative to control
How it was run: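 Active site-directed competition binding panel (KinomeScan, 468 kinases). Test compound at 1 μM. Read-out is kinase binding remaining versus DMSO control, expressed as percent of control. Scores above 35% are treated as weak binding.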

[11] = target: Inhibitor of nuclear factor kappa-B kinase subunit alpha (Homo sapiens) (UniProt O15111); experiment: Binding affinity to wild-type human full length IKK-alpha (M1 to E745 residues) expressed in mammalian expression system assessed as residual binding level at 1 uM by Kinomescan method relative to control
How it was run: (§2)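 Active-site-directed KinomeScan competition binding panel covering 468 kinases, compound tested at 1 μM. Each readout is the kinase signal remaining with compound, expressed as a percentage of the DMSO control. […]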

[12] = target: Aurora kinase A (Homo sapiens) (UniProt O14965); experiment: Binding affinity to wild-type human partial length AURKA (E122 to K401 residues) expressed in mammalian expression system assessed as residual binding level at 1 uM by Kinomescan method relative to control
[13] = target: Mitogen-activated protein kinase 1 (Homo sapiens) (UniProt P28482); experiment: Binding affinity to wild-type human full length ERK2 (M1 to S360 residues) expressed in bacterial expression system assessed as residual binding level at 1 uM by Kinomescan method relative to control; how it was run: as §2
Sequence of Mitogen-activated protein kinase 1 (Homo sapiens) (P28482 whole entry, the tested form may be a part, canonical isoform): as the sequence (P28482 whole entry, looked up) above

[14] = target: Phosphatidylinositol 4,5-bisphosphate 3-kinase catalytic subunit beta isoform (Homo sapiens) (UniProt P42338); experiment: Binding affinity to wild-type human partial length PIK3CB (P118 to S1070 residues) expressed in mammalian expression system assessed as residual binding level at 1 uM by Kinomescan method relative to control
Sequence of Phosphatidylinositol 4,5-bisphosphate 3-kinase catalytic subunit beta isoform (Homo sapiens) (P42338 whole entry, looked up, the tested form may be a part, canonical isoform): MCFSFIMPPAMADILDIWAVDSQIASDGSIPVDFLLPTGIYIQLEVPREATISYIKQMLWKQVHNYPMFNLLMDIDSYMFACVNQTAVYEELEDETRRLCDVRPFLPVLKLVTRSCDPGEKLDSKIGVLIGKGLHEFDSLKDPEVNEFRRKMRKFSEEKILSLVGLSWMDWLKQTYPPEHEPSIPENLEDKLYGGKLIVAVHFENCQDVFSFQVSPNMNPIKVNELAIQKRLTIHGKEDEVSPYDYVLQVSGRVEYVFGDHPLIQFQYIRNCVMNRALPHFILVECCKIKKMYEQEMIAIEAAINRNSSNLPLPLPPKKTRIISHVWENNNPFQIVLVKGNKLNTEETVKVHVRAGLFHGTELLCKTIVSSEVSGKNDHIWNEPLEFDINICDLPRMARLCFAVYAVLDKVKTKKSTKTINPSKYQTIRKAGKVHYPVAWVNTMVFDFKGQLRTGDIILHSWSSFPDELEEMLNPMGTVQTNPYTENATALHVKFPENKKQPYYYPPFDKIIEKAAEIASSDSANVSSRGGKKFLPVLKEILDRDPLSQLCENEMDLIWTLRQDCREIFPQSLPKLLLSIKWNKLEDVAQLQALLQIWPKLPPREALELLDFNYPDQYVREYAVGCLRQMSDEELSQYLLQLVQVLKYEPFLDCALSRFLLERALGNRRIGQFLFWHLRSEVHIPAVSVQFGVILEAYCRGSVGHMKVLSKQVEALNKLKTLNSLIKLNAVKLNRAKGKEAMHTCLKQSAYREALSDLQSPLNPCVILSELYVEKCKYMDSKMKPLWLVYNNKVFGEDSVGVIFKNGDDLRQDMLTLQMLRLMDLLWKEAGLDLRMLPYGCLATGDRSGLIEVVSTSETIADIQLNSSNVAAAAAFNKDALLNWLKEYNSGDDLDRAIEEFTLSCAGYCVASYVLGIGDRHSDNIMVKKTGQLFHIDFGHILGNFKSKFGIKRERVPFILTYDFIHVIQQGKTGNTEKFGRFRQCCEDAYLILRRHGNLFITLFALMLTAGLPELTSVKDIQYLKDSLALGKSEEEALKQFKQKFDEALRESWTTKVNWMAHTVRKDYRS

[15] = target: 3-phosphoinositide-dependent protein kinase 1 (Homo sapiens) (UniProt O15530); experiment: Binding affinity to wild-type human full length PDPK1 (M1 to Q556 residues) expressed in bacterial expression system assessed as residual binding level at 1 uM by Kinomescan method relative to control
Sequence of 3-phosphoinositide-dependent protein kinase 1 (Homo sapiens) (O15530 whole entry, the tested form may be a part): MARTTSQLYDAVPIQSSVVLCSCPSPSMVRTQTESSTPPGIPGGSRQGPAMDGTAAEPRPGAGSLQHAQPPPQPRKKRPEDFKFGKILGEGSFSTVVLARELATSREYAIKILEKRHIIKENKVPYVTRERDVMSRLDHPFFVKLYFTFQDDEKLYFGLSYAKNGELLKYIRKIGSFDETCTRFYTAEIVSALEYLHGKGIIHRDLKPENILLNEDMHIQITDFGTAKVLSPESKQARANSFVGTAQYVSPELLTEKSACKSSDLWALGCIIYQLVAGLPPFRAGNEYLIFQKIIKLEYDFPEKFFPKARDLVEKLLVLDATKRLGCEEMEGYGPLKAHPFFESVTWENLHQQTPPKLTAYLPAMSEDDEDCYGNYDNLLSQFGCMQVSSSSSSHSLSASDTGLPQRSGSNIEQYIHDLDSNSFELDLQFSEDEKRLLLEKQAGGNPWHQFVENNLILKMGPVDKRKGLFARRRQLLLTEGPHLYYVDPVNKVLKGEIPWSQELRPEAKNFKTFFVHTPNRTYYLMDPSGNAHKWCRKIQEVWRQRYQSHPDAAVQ
How it was run: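 KinomeScan, an active site-directed competition binding panel of 468 kinases. The test compound was at 1 μM. The readout is remaining kinase binding as a percentage of the DMSO control. Scores above 35% were treated as weak binding and not listed.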

[16] = target: Tyrosine-protein kinase Mer (Homo sapiens) (UniProt Q12866); experiment: Binding affinity to wild-type human partial length MERTK (R557 to L884 residues) expressed in bacterial expression system assessed as residual binding level at 1 uM by Kinomescan method relative to control
Sequence of Tyrosine-protein kinase Mer (Homo sapiens) (Q12866 whole entry, the tested form may be a part): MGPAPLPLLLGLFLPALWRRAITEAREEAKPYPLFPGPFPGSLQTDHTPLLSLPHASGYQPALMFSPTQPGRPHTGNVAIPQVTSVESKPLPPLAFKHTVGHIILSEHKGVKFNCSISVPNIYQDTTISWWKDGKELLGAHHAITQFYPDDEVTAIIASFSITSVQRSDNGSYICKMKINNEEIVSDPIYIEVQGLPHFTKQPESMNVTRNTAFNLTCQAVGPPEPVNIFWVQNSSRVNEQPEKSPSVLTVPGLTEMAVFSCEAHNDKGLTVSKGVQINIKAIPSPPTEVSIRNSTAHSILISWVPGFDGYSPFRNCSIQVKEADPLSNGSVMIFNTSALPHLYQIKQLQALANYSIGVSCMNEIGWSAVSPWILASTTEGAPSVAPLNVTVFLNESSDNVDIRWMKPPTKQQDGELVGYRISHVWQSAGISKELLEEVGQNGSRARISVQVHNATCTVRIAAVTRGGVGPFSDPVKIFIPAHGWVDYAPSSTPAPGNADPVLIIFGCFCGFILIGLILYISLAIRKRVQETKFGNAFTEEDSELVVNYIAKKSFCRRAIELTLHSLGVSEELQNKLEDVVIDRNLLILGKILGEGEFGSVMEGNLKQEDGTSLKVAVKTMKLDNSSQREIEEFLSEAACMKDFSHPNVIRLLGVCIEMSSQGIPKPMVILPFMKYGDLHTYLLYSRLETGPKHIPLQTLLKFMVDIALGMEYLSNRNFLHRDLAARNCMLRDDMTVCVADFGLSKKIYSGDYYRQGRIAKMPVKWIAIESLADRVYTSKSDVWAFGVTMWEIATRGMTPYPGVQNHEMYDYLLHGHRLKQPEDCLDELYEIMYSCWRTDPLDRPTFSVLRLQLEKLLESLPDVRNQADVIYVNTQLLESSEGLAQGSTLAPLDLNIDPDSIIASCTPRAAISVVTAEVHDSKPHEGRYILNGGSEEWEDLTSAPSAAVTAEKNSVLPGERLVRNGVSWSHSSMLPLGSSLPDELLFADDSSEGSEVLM

[17] = target: Non-receptor tyrosine-protein kinase TYK2 (Homo sapiens) (UniProt P29597); experiment: Binding affinity to wild-type human partial length TYK2 JH1 catalytic domain (V877 to C1187 residues) expressed in mammalian expression system assessed as residual binding level at 1 uM by Kinomescan method relative to control
[18] = target: Ephrin type-A receptor 4 (Homo sapiens) (UniProt P54764); experiment: Binding affinity to wild-type human partial length EPHA4 (T601 to R897 residues) expressed in bacterial expression system assessed as residual binding level at 1 uM by Kinomescan method relative to control; how it was run: as §1
[19] = tested on: Epidermal growth factor receptor (Homo sapiens), P00533 [UNDEFINED MUTATION]; experiment: Binding affinity to human partial length EGFR L747-S752del/P753S mutant expressed in bacterial expression system assessed as residual binding level at 1 uM by Kinomescan method relative to control
How it was run: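 KinomeScan active site-directed competition binding panel (468 kinases), compound tested at 1 μM. Result expressed as remaining kinase signal versus DMSO control (percent of control).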

C=CC(=O)Nc1ccccc1Nc1nc(Nc2ccc(N3CCN(C)CC3)cc2)ncc1C(=O)Nc1c(C)cccc1Cl
inhibition [1]: inactive
Activity [2]: 100%
Activity [3]: 100%
Activity [4]: 63%
Activity [5]: 100%
Activity [6]: 100%
Activity [7]: 100%
Activity [8]: 2.8%
Activity [9]: 100%
Activity [10]: 98%
Activity [11]: 100%
Activity [12]: 100%
Activity [13]: 100%
Activity [14]: 100%
Activity [15]: 93%
Activity [16]: 95%
Activity [17]: 100%
Activity [18]: 75%
Activity [19]: 74%
